Source: ChEMBL document CHEMBL1131454 (J Med Chem, 1998)

What was measured:
[1] = molecular target: T1, Progesterone receptor (Homo sapiens, UniProt P06401); test: Antagonistic activity was determined in Human progesterone receptor(hPR) of CV-1 cells in cotransfection assay.; assay type: functional, cell-based
T1 sequence (P06401 whole entry): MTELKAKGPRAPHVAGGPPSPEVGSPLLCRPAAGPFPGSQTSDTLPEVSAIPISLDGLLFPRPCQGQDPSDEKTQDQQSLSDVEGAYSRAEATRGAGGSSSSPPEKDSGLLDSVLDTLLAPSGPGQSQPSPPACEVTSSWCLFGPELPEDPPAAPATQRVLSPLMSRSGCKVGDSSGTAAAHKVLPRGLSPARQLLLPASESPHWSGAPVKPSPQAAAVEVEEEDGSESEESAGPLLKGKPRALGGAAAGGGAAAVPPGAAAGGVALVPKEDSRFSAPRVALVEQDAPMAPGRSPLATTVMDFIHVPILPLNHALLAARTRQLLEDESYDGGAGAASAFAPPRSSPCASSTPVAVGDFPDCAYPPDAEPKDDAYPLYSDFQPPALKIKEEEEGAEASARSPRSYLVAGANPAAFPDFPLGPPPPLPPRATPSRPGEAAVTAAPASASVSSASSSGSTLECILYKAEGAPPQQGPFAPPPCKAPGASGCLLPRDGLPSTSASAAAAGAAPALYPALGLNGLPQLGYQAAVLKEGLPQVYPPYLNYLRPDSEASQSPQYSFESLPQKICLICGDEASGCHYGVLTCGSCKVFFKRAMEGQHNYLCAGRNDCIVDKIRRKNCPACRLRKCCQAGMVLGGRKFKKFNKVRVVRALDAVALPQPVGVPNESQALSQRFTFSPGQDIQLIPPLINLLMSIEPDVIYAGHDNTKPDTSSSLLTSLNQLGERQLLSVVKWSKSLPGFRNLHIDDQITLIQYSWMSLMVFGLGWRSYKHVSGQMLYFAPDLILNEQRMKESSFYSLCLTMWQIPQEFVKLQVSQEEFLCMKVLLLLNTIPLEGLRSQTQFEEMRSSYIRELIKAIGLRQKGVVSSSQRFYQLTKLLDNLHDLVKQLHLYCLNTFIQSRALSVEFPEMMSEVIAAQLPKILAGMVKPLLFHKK

[2] = molecular target: T1, Progesterone receptor; test: Agonistic activity to the human progesterone receptor (hPR)assayed in CV-1 cells in cotransfection assay.; assay type: functional, cell-based
[3] = molecular target: T2, Progesterone receptor (Homo sapiens) (UniProt P06401); test: Agonist efficacy for human progesterone receptor (hPR) was compared to that of progesterone (100%); assay type: functional
T2 sequence (whole entry): T1 sequence (P06401 whole entry)
Procedure, shortened: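 Cotransfection assay in CV-1 cells transiently transfected by calcium phosphate coprecipitation with hPR plasmid, MTV-LUC reporter, pRS-β-Gal and filler DNA. Full dose–response curves from 10^-12 to 10^-5 M were run. […] Values are the mean of at least three experiments with triplicate determinations, or of two experiments, or a single experiment.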

[4] = molecular target: T2, Progesterone receptor (Homo sapiens); test: Human progesterone receptor (hPR) antagonist efficacy was determined as a function (%) of maximal inhibition of progesterone at EC50 value.; assay type: functional
Procedure, shortened: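 hPR antagonist-mode cotransfection in CV-1 cells transiently transfected by calcium phosphate coprecipitation with hPR plasmid, MTV-LUC reporter, pRS-β-Gal and filler DNA. […] Values come from one, two, or at least three experiments in triplicate.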

[5] = molecular target: T1, Progesterone receptor; test: The binding affinity on Human progesterone receptor (hPR-A) using progesterone as radioligand.
[6] = molecular target: T3, Glucocorticoid receptor (Homo sapiens, UniProt P04150); test: Agonist activity against Human glucocorticoid receptor(hGR) expressed in CV-1 cells; assay type: functional, cell-based
T3 sequence (P04150 whole entry): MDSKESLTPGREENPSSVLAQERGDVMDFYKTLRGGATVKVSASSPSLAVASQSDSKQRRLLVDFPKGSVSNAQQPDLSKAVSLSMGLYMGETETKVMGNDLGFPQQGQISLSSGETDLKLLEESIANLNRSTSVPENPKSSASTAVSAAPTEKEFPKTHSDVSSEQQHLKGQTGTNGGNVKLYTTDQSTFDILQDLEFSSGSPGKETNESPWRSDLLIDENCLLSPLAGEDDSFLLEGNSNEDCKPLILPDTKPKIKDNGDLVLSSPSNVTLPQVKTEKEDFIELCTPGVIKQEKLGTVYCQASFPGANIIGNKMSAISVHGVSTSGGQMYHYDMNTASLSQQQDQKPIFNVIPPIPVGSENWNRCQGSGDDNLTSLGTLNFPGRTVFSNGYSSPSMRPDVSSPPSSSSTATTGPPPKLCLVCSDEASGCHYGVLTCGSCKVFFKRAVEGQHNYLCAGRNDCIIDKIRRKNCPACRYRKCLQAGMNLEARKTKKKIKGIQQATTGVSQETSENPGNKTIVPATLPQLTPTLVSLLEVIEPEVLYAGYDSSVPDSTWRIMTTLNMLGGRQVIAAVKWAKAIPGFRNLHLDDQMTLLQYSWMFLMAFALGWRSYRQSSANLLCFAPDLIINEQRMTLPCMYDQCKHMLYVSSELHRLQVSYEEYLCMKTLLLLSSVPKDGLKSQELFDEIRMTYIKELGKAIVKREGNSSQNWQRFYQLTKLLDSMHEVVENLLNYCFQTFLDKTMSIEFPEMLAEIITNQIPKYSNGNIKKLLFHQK

[7] = molecular target: T3, Glucocorticoid receptor
[8] = molecular target: T4, Mineralocorticoid receptor (Homo sapiens, UniProt P08235); test: Antagonistic activity was determined in Human mineralocorticoid receptor(hMR) of CV-1 cells in cotransfection assay.; assay type: functional, cell-based
T4 sequence (P08235 whole entry): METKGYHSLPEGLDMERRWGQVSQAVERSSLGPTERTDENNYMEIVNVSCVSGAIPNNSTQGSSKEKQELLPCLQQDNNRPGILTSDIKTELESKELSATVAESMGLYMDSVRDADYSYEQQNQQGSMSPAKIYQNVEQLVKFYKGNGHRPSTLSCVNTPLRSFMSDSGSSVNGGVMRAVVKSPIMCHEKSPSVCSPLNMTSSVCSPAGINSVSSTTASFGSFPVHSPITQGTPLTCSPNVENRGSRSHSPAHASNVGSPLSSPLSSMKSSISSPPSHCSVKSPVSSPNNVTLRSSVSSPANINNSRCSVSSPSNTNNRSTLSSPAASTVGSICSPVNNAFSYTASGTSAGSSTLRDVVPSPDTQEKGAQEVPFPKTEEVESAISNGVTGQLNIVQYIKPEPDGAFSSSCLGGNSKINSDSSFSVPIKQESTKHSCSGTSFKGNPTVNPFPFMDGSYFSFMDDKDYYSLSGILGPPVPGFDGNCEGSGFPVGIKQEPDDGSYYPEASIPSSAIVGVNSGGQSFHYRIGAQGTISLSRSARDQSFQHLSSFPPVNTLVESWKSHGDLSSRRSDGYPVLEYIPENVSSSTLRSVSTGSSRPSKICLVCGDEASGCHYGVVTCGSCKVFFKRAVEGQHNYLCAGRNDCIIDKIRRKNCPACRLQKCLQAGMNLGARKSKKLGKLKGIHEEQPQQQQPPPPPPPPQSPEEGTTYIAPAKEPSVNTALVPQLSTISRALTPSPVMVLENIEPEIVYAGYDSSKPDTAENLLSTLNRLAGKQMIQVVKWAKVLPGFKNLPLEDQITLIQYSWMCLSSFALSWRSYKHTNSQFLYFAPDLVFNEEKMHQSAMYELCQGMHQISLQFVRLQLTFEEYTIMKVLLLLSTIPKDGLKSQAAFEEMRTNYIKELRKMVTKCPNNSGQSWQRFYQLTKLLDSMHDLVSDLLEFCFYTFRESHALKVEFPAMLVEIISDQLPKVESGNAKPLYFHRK

[9] = molecular target: T5, Androgen receptor (Homo sapiens, UniProt P10275)
T5 sequence (P10275 whole entry): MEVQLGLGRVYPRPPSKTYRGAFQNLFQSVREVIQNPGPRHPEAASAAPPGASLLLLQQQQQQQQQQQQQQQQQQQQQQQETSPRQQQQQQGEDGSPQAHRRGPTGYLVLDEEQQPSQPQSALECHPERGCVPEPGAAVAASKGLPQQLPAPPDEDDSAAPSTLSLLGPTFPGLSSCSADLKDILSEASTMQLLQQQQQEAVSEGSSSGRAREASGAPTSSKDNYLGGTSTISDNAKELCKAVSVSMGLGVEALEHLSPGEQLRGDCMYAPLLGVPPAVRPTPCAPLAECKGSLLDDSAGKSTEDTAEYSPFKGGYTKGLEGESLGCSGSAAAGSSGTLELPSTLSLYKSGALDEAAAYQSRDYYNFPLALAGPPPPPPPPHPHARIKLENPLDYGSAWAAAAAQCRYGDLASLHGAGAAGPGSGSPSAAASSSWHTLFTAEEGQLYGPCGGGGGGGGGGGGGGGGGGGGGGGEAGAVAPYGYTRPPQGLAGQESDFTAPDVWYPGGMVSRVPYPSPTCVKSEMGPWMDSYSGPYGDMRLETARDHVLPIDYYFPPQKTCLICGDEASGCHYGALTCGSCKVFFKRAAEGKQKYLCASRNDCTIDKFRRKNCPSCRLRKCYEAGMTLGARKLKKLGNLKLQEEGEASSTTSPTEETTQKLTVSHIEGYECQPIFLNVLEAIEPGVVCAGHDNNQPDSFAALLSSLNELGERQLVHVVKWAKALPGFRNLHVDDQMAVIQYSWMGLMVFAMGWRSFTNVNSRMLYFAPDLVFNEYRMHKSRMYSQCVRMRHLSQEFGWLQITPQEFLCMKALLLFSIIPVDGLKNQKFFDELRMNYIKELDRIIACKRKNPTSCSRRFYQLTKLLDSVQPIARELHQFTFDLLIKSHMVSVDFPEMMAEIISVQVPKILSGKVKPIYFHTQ

[10] = molecular target: T5, Androgen receptor; remark: listed apart in the source
[11] = molecular target: T3, Glucocorticoid receptor; remark: listed apart in the source

| IC50 [1] | EC50 [2] | Efficacy [3] | Efficacy [4] | Ki [5] | EC50 [6] | Ki [7] | IC50 [8] | IC50 [9] | Ki [10] | IC50 [11] | SMILES |
| --- | --- | --- | --- | --- | --- | --- | --- | --- | --- | --- | --- |
| 1210 nM | 27 nM | 49% | 65% | 2.4 nM | – | – | – | – | – | – | CC1=CC(C)(C)Nc2ccc3c(c21)C(c1cc(F)cc(Br)c1)Oc1ccccc1-3 (stereo unspecified) |
| 4600 nM | 25 nM | 60% | 56% | 6.8 nM | – | – | – | – | – | – | CC1=CC(C)(C)Nc2ccc3c(c21)C(c1ccc(F)c(C(F)(F)F)c1)Oc1ccccc1-3 (stereo unspecified) |
| 132 nM | > 10000 nM | < 20% | 68% | 8.8 nM | – | – | – | – | – | – | CC(=O)c1ccc(C2Oc3ccccc3-c3ccc4c(c32)C(C)=CC(C)(C)N4)cc1 (stereo unspecified) |
| 150 nM | 8 nM | 48% | 74% | 0.69 nM | – | – | – | – | – | – | CC1=CC(C)(C)Nc2ccc3c(c21)C(c1cccc(F)c1)Oc1ccccc1-3 (stereo unspecified) |
| 150 nM | 33 nM | 35% | 49% | 10.8 nM | – | – | – | – | – | – | CC1=CC(C)(C)Nc2ccc3c(c21)C(c1ccc(C(F)(F)F)cc1)Oc1ccccc1-3 (stereo unspecified) |
| 54 nM | 3900 nM | 24% | 86% | 3.9 nM | – | – | – | – | – | – | CC1=CC(C)(C)Nc2ccc3c(c21)C(c1ccc(Br)nc1)Oc1ccccc1-3 (stereo unspecified) |
| 342 nM | 8 nM | 28% | 77% | 5.3 nM | – | – | – | – | – | – | CC1=CC(C)(C)Nc2ccc3c(c21)C(c1ccc(F)cc1)Oc1ccccc1-3 (stereo unspecified) |
| 105 nM | > 10000 nM | < 20% | 65% | 13.3 nM | – | – | – | – | – | – | COc1ccc(C2Oc3ccccc3-c3ccc4c(c32)C(C)=CC(C)(C)N4)cc1 (stereo unspecified) |
| – | – | – | – | – | 10 nM | 13.2 nM | 1200 nM | – | – | – | CC(=O)O[C@]1(C(C)=O)CC[C@H]2[C@@H]3C[C@H](C)C4=CC(=O)CC[C@]4(C)[C@H]3CC[C@@]21C [MEDROXYPROGESTERONE ACETATE] |
| 71 nM | 1700 nM | 21% | 86% | 13.8 nM | – | – | – | – | – | – | CC1=CC(C)(C)Nc2ccc3c(c21)C(c1cccc(Br)n1)Oc1ccccc1-3 (stereo unspecified) |
| 290 nM | 156 nM | – | – | 3.6 nM | – | 154 nM | 354 nM | 745 nM | 1860 nM | 226 nM | CC1=CC(C)(C)Nc2ccc3c(c21)C(c1ccccc1)Oc1ccccc1-3 (stereo unspecified) |
